PubChem BioAssay
Results filed as inconclusive are left out. Active and inactive are the calls of the source.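 How the source made its calls, unless noted: active means viability at or below 27.92% in each of two runs, the all-compound median minus 4 SD; inconclusive means no clear call, values can overlap the other calls; inactive means the rest.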

Legend:
[1] = OD615 S. cerevisiae growth inhibition, permissive medium, pilot counter-assay, permissive growth control for S. cerevisiae lifespan shortening project (AID 705;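 active means growth inhibition above 25% in both replicates, a cutoff set 3 SD above the mean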); details: OD615, 24 h, at 10 µM, stronger effect = higher value
How it was run: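 assay system = Saccharomyces cerevisiae strain carrying genetically modified DeaD replicative-lifespan system | technique = absorbance (optical density) at 615 nm | buffer or medium = permissive raffinose/galactose medium | timing = cells pre-grown 4 h, then 24 h compound exposure, 30 °C humidified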

[2] = Restrictive medium S. cerevisiae growth inhibition, OD615, pilot screen of yeast lifespan reduction project, restrictive growth control (AID 706;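 active means growth inhibition above a set limit, 3 SD over mean compound inhibition, in both replicates, cut at about 43% in these data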;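 further: modified DeaD lifespan yeast strain shifted to restrictive glucose medium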); details: OD615, 48 h, at 10 µM, stronger effect = higher value
How it was run: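 System: modified S. cerevisiae. Buffer or medium: CSMM-D glucose medium. Incubation: 4 h pre-growth plus 48 h compound exposure, 30 °C. Detection: absorbance (optical density) measured at 615 nm.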

[3] = viability gain of MRP-1-high H69AR cells under doxorubicin, pilot screen, MRP-1 activator project, CellTiter-Glo, duplicate (AID 807;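 active means viability increase at or above a cutoff of the median across tested compounds plus 3 SD, cut at about 8.5% in these data, passing the limit was not always enough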;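 further: compound pretreatment 18-22 h then 72 h combined with doxorubicin; 0% = doxorubicin alone and 100% = vehicle without doxorubicin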); details: H69AR viability with doxorubicin, CellTiter-Glo luminescence; at 10 µM; stronger effect = higher value
[4] = growth suppression of beta-catenin knockout HCT116, pilot screen, human colon tumor cells (AID 823;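 active means cell viability at or below a set limit in both duplicate runs, the limit being the all-compound median minus 4 SD, cut at about 23% in these data, passing the limit was not always enough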;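 further: 0% = wells killed by 20 µM Hyamine and 100% = untreated DMSO cell wells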); details: CellTiter-Glo, 60 h, at 10 µM, stronger effect = lower value
[5] = growth suppression of PTEN-deleted HCT116, pilot screen, cell-based, HCT116 clonal line, CellTiter-Glo (AID 824); details: 60 h, at 10 µM, stronger effect = lower value;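 further: 0% = 20 µM Hyamine control and 100% = vehicle cell control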
[6] = inhibitors of the yeast RAM network, pilot screen, dse1pr::URA3 reporter, 5-FOA selection (AID 869;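 active means inhibition over a set limit, the all-compound mean plus 3 SD, in both replicate runs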;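 further: 0% = DMSO wells with no growth and 100% = 10 µM 1-NA-PP1 with full growth; RAM network block rescues cells from 5-FOA so hits raise OD615 growth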); details: S. cerevisiae dse1pr::URA3 5-FOA growth, OD615, 2 d; at 10 µM; stronger effect = higher value; strain carries analog-sensitive mutant Cbk1 kinase
[7] = RAM signaling pathway blockade in yeast – S. cerevisiae, Pdr1DBD-CYC8 efflux-inhibited sensitized strain, primary screen (AID 1298;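 active means RAM network inhibition above 8.4% in each of two replicates, 3 SD over the compound average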;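 further: 0% = DMSO untreated cells without growth and 100% = 10 µM 1-NA-PP1 full growth; higher means more yeast growth rescued from 5-FOA killing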); details: S. cerevisiae cbk1-as DSE1-URA3 strain, 5-FOA growth OD615, 2 d; at 50 µM; stronger effect = higher value

CCN1C(=O)NC2C1N(S(C)(=O)=O)CCN2S(C)(=O)=O (stereo not given)
inactive: growth inhibition [1] -1.72% | growth inhibition [2] 2.34% | viability increase [3] -0.57% | viability [4] 108% | viability [5] 92.1% | inhibition [6] 1.29% | RAM network inhibition [7] 4.02%

CC(=O)N1c2ccccc2N(Cc2ccc(C)cc2C)C(=O)C1(C)C
active: viability [4] 16% | viability [5] 20.7%
inactive: growth inhibition [1] -6.6% | growth inhibition [2] 5.81% | viability increase [3] -6.55% | inhibition [6] 1.14% | RAM network inhibition [7] 9.4%

COc1ccc(C)cc1NC(=O)c1nnn(CCc2ccccc2)c1N
inactive: growth inhibition [1] -5.25% | growth inhibition [2] -3.95% | viability increase [3] -5.29% | viability [4] 85.8% | viability [5] 81.5% | inhibition [6] 2.73% | RAM network inhibition [7] 3.9%

Cc1cc(C)cc(OCC(O)CN2C(=O)NC(C)(C)C2=O)c1 (stereo not given)
inactive: growth inhibition [1] 2.01% | growth inhibition [2] 2.59% | viability increase [3] 0.13% | viability [4] 108% | viability [5] 103% | inhibition [6] -0.255% | RAM network inhibition [7] 2.26%

CC(=O)N(c1c(C)n(C)n(-c2ccccc2)c1=O)C1(C(=O)NC2CCCC2)CCCCC1
inactive: growth inhibition [1] -1.1% | growth inhibition [2] -19% | viability increase [3] -1.56% | viability [4] 95.1% | viability [5] 95.8% | inhibition [6] 0.27% | RAM network inhibition [7] -1.24%

CCOc1ccc(NC(=O)CN(c2ccc(OC)cc2)S(C)(=O)=O)cc1
inactive: growth inhibition [1] 6.96% | growth inhibition [2] -0.54% | viability increase [3] 0.19% | viability [4] 98.1% | viability [5] 98.8% | inhibition [6] 1.7% | RAM network inhibition [7] 4.91%

COc1ccc(NC(=O)C2c3cc(OC)c(OC)cc3C(=O)N(C)C2c2cccnc2)cc1OC (stereo not given)
inactive: growth inhibition [1] -1.76% | growth inhibition [2] -0.86% | viability increase [3] -3.2% | viability [4] 94.8% | viability [5] 95.5% | inhibition [6] 0.645% | RAM network inhibition [7] 4.68%

Cc1cc(C)n(S(=O)(=O)c2ccc(Cl)c(Cl)c2Cl)n1
inactive: growth inhibition [1] -8.03% | growth inhibition [2] 4.29% | viability increase [3] -4.34% | viability [4] 86% | viability [5] 84.6% | inhibition [6] 1.17% | RAM network inhibition [7] 3.65%

CC(=O)c1cccc(NC(=O)C2CCCN2S(=O)(=O)c2cccc3cccnc23)c1 (stereo not given)
inactive: growth inhibition [1] -1.04% | growth inhibition [2] 3.5% | viability increase [3] -5.23% | viability [4] 74.4% | viability [5] 82.7% | inhibition [6] 1.09% | RAM network inhibition [7] 6.23%

CC1CCCN(C(=O)C2CCN(S(=O)(=O)c3cccc4cccnc34)CC2)C1 (stereo not given)
inactive: growth inhibition [1] 1.07% | growth inhibition [2] 3.5% | viability increase [3] -3.54% | viability [4] 89.6% | viability [5] 85.6% | inhibition [6] 1.04% | RAM network inhibition [7] 5.46%

Cc1ccc2c(c1)N(CCCC(=O)NCc1ccc3c(c1)OCO3)C(=O)CO2
inactive: growth inhibition [1] -5.25% | growth inhibition [2] -25.1% | viability increase [3] -6.26% | viability [4] 95.4% | viability [5] 83.9% | inhibition [6] 0.43% | RAM network inhibition [7] 1.64%

CCN1C(=O)c2ccc(-c3nc4ccccc4c(=O)o3)cc2C1=O
inactive: growth inhibition [1] -8.45% | growth inhibition [2] -0.43% | viability increase [3] -0.05% | viability [4] 99% | viability [5] 94.7% | inhibition [6] 1.71% | RAM network inhibition [7] 3.16%

O=C(NCCCn1ccnc1)c1cc(C2CC2)on1
inactive: growth inhibition [1] -14.9% | growth inhibition [2] -11.1% | viability increase [3] 0.19% | viability [4] 105% | viability [5] 103% | inhibition [6] 1.95% | RAM network inhibition [7] 6.12%

COc1cc(C2C3=C(CC(c4ccco4)CC3=O)Nc3ccccc3N2C(C)=O)cc(OC)c1OC (stereo not given)
inactive: growth inhibition [1] -0.74% | growth inhibition [2] 8.4% | viability increase [3] -3.38% | viability [4] 91.8% | viability [5] 89% | inhibition [6] 1.3% | RAM network inhibition [7] 6.7%

CCC1CCCCN1C(=O)CSc1nc(N)c(NC(=O)c2ccco2)c(=O)[nH]1 (stereo not given)
inactive: growth inhibition [1] 12.5% | growth inhibition [2] 10.7% | viability increase [3] -2.48% | viability [4] 106% | viability [5] 99% | inhibition [6] 2.09% | RAM network inhibition [7] 2.2%
